ChEMBL document CHEMBL1150381, “Effects of amide constituents from pepper on adipogenesis in 3T3-L1 cells” (Bioorg Med Chem Lett, 2008)
Activity calls are given as the source filed them. The rule behind the calls is not given here.

Experiments:
3T3-L1 [1] = test: Antidiabetic activity in mouse 3T3L1 cells assessed as enhancement of triglyceride accumulation at 1 uM; assay type: functional
In short: (§1)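 3T3-L1 cells (5.0 × 10^4/well) in DMEM + 10% FCS; after 24 h differentiated 72 h in high-glucose DMEM/10% FCS with 1 µM dexamethasone, 0.5 mM IBMX, 5 µg/mL insulin, then maintenance medium (10% FCS, 5 µg/mL insulin) 4 days. Compound in DMSO (final 0.1%) in both media. Day 8: cells sonicated in water, triglyceride measured by enzymatic kit; means ± SEM, n = 4.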

3T3-L1 [2] = test: Antidiabetic activity in mouse 3T3L1 cells assessed as enhancement of triglyceride accumulation at 30 uM; assay type: functional; in short: as §1
3T3-L1 [3] = test: Antidiabetic activity in mouse 3T3L1 cells assessed as enhancement of triglyceride accumulation at 10 uM; assay type: functional; in short: as §1
3T3-L1 [4] = test: Antidiabetic activity in mouse 3T3L1 cells assessed as enhancement of triglyceride accumulation at 3 uM; assay type: functional; in short: as §1
3T3-L1 [5] = test: Cytotoxicity against mouse 3T3L1 cells at 30 uM; assay type: cell-based; settings: 3t3-l1, 30 µM
In short: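 Cells differentiated and treated through day 8 as in triglyceride assay; cytotoxicity at 30 µM judged by cell detachment from culture plate surface.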

3T3-L1 [6] = test: Increase in 2-deoxyglucose uptake in mouse 3T3L1 cells at 3 uM by liquid scintillation counter; assay type: functional, cell-based
In short: (§2)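 Cells differentiated as for triglyceride assay with compound in DMSO (final 0.1%) in differentiation and maintenance media. Day 8: serum-free 4 h, KRP buffer wash, 20 min with 100 nM insulin, then 0.1 mM 2-deoxyglucose plus [3H]2-deoxyglucose (1 µCi/mL) 10 min at 37 °C. Lysed in 1 M NaOH, neutralized, scintillation counted; cytochalasin B (20 µM) nonspecific uptake subtracted.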

3T3-L1 [7] = test: Increase in GLUT4 mRNA expression in mouse 3T3L1 cells after 4 days by RT-PCR; assay type: functional, cell-based
In short: (§3)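 3T3-L1 cells (1.0 × 10^6/well) in DMEM + 10% FCS, differentiated with compound; control 0.1% DMSO; mRNA levels of adiponectin, PPARγ2, GLUT4, IRS-1 assessed; means ± SEM, n = 3.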

3T3-L1 [8] = test: Induction of adiponectin release to medium in mouse 3T3L1 cells at 10 uM by ELISA; assay type: functional, cell-based
In short: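 3T3-L1 cells (5.0 × 10^4/well) differentiated, then maintenance medium 4 days; compound in DMSO (final 0.1%) present in media; on day 8 adiponectin in culture medium quantified by ELISA.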

3T3-L1 [9] = test: Increase in adiponectin mRNA expression in mouse 3T3L1 cells at 10 uM after 4 days by RT-PCR; assay type: functional, cell-based; in short: as §3
3T3-L1 [10] = test: Increase in 2-deoxyglucose uptake in mouse 3T3L1 cells by liquid scintillation counter; assay type: functional, cell-based; in short: as §2
3T3-L1 [11] = test: Increase in IRS1 mRNA expression in mouse 3T3L1 cells at 30 uM after 4 days by RT-PCR; assay type: functional, cell-based; in short: as §3
3T3-L1 [12] = test: Increase in PPARgamma2 mRNA expression in mouse 3T3L1 cells after 4 days by RT-PCR; assay type: functional, cell-based; in short: as §3

Compound	Activity (3T3-L1 [1]) [%]	Activity (3T3-L1 [2]) [%]	Activity (3T3-L1 [3]) [%]	Activity (3T3-L1 [4]) [%]	Activity (3T3-L1 [5]) [%]	Activity (3T3-L1 [6])	Activity (3T3-L1 [7])	Activity (3T3-L1 [8])	Activity (3T3-L1 [9])	Activity (3T3-L1 [10])	Activity (3T3-L1 [11])	Activity (3T3-L1 [12])
CC(C)CNC(=O)/C=C/C=C/c1ccc2c(c1)OCO2 [PIPERLONGUMININE]	19.5	20.4	31.8	28.1								
CC(C)CNC(=O)/C=C/CCCCCC/C=C/c1ccc2c(c1)OCO2 [PIPERCHABAMIDE D]	1.7	4.7	8.5	8								
COC(=O)/C=C/C=C/c1ccc2c(c1)OCO2 [METHYL PIPERATE]	5.2	17.1	25.2	17.8								
O=C(CCCCCC/C=C/c1ccc2c(c1)OCO2)N1CCCCC1 [PIPERROLEIN B]	-2.8	9.4	20.9	30.3								
O=C(/C=C/CCCCCC/C=C/c1ccc2c(c1)OCO2)N1CCCCC1 [PIPERCHABAMIDE B]	-14.1		-3.5	-2.2	-30.3							
CCCCC/C=C/C=C/C(=O)NCC(C)C [PELLITORIN]	4.4	6.2	10	18.2								
O=C(O)/C=C/C=C/CC/C=C/c1ccc2c(c1)OCO2	-3.9	-7.3	3.9	1.5								
CCCCC/C=C\CCCCCCCC/C=C/C=C/C(=O)NCC(C)C	-3	20.2	7.2	-7.2								
CCOC(=O)/C=C/C=C/CC/C=C/c1ccc2c(c1)OCO2	2.9	8.7	1.2	2.9								
Cc1c(C)c2c(c(C)c1O)CCC(C)(COc1ccc(CC3SC(=O)NC3=O)cc1)O2 (centres undefined) [TROGLITAZONE]	33.8		39.6	40.5		Active						
CC(C)CNC(=O)/C=C/C=C/CCCCCCCC/C=C/c1ccc2c(c1)OCO2 [BRACHYSTAMIDE B]	11.1	13.7	16.8	18.5								
CC(C)CNC(=O)/C=C/C=C/CC/C=C/c1ccc2c(c1)OCO2 [RETROFRACTAMIDE A]	25.1	33.3	27.8	27.3		Active	Active	Active	Active	Dose-dependent effect	Active	Active
CC(C)CNC(=O)/C=C/CCCC/C=C/c1ccc2c(c1)OCO2 [RETROFRACTAMIDE C]	9.7	15.4	22.2	15								
CCCCCCCCCCCCC/C=C/C=C/C(=O)NCC(C)C	14.1	20.6	19.6	3.3								
CC(C)CNC(=O)/C=C/C=C/CCCC/C=C/c1ccc2c(c1)OCO2 [RETROFRACTAMIDE B]	18.8	27.6	28.4	29.9								
CC(C)CNC(=O)/C=C/C=C/CCCCCC/C=C/c1ccc2c(c1)OCO2 [GUINEENSINE]	1.5	2	0.8	9.7								
O=C(/C=C/C=C/CCCCCC/C=C/c1ccc2c(c1)OCO2)N1CCCCC1 [PIPERCHABAMIDE C]	9.4	-11	-10.2	17.6								
O=C(/C=C/C=C/c1ccc2c(c1)OCO2)N1CCCCC1 [PIPERINE]	-1.2	-1.2	-14.2	-3.9								
O=C(/C=C/C=C/CCCC/C=C/c1ccc2c(c1)OCO2)N1CCCCC1 [PIPERUNDECALIDIENE]	-13		7.3	-7.3	-60.8							
CCCCCCC/C=C/C=C/C(=O)NCC(C)C	10.1	15.3	11.1	16.3								
O=C(/C=C/C=C/CC/C=C/c1ccc2c(c1)OCO2)N1CCCCC1 [DEHYDROPIPERNOLINE]	0.5		1.5	1.8	-19.9							
O=C(/C=C/CCCC/C=C/c1ccc2c(c1)OCO2)N1CCCCC1 [PIPERNONALINE]	1		10.5	5.4	-61.2							
O=C(/C=C/CCc1ccc2c(c1)OCO2)N1CCCCC1 [PIPERANINE]	20.4	8.3	13.1	19.1								
